Measured values from ChEMBL document CHEMBL1123921, “Quinolonecarboxylic acids. 2. Synthesis and antibacterial evaluation of 7-oxo-2,3-dihydro-7H-pyrido[1,2,3-de][1,4]benzothiazine-6-carboxylic acids” (J Med Chem, 1987).
Values after ≈ are worked out from the molar mass of the structure shown.

What was measured:
[1] = Lethal dose after single iv administration to mouse was determined; format: toxicity, organism-based; settings: in vivo
in vivo [2] = settings: ip, 25 mg/kg
[3] = Urinary excretion for the compound was evaluated as percent dose excreted at 25 mg/kg os dosage; format: ADME, organism-based; parameters: dose 25 mg/kg; settings: urine, po
How it was run: (§1)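 Fasted male Wistar rats (180–230 g) dosed orally, suspended in carboxymethyl cellulose. Plasma and urine assayed by HPLC: sample plus internal standard and citrate buffer (0.1 M, pH 6.2), extracted into CHCl₃, dried, redissolved in MeOH. Separation on C-18 with 0.1% AcOH/MeOH gradient, UV detection at 245 nm.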

[4] = Peak plasma concentration at a dose of 400 mg/kg, oral route in human; format: ADME, organism-based; parameters: dose 400 mg/kg, route oral; settings: read-out: Activity
How it was run: (§2)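 Four healthy volunteers of both sexes took oral capsules (100 mg units) at three dose levels. Venous blood drawn into heparinized tubes and plasma obtained by low-speed centrifugation. Urine collected. Unchanged drug in plasma and urine determined by C-18 HPLC after CHCl₃ extraction, with UV detection at 245 nm.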

Homo sapiens = assay: Urinary clearance was determined at 100 mg/kg oral dosage in human; format: ADME, organism-based, Urine; parameters: dose 100 mg/kg, route oral; settings: in vivo; how it was run: as §2
[5] = Half life period was determined for the compound at 100 mg/kg concentration, oral route in human; format: ADME, organism-based; parameters: dose 100 mg/kg, route oral; settings: in vivo; how it was run: as §2
[6] = Ratio of tissue (heart) levels to plasma levels after 1 hr of treatment; format: ADME
How it was run: (§3)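 Male Wistar rats received 50 mg/kg po and were killed at 1 and 15 h. Tissue homogenates and plasma extracted with CHCl₃ after adding internal standard and pH 6.2 citrate buffer. Drug quantified by C-18 HPLC with UV at 245 nm. Tissue level divided by plasma level.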

[7] = Time taken for peak plasma concentration at a dose of 20 mg/kg, oral route in monkey (Macaca fascicularis) suspended in carboxymethyl cellulose (CMC); format: ADME, organism-based; parameters: dose 20 mg/kg, route oral; settings: cynomolgus monkey
How it was run: (§4)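 Four male beagle dogs or two Macaca fascicularis monkeys dosed orally, suspended in carboxymethyl cellulose. Venous blood collected into heparinized tubes and plasma separated by low-speed centrifugation. Urine gathered in metabolic cages. Unchanged drug measured by C-18 HPLC (extraction, UV 245 nm).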

in vivo [8] = settings: liver, po, 50 mg/kg
[9] = Urinary clearance was determined in rat at 25 mg/kg intraperitoneal dosage; format: ADME, organism-based; parameters: dose 25 mg/kg, route intraperitoneal; settings: urine, ip, read-out: CL_renal (converted)
How it was run: (§5)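 Fasted male Wistar rats (180–230 g) given the drug ip in carboxymethyl cellulose. Plasma and urine extracted with CHCl₃ from citrate buffer pH 6.2 with internal standard. Analysis by reverse-phase C-18 HPLC, 0.1% AcOH/MeOH gradient, 245 nm UV. Urinary clearance and total clearance derived as pharmacokinetic parameters.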

[10] = Urinary excretion for the compound was evaluated as percent dose excreted at 25 mg/kg intraperitoneal dosage; format: ADME, organism-based; parameters: dose 25 mg/kg, route intraperitoneal; settings: urine, ip; how it was run: as §5
in vivo [11] = settings: kidney, po, 50 mg/kg
[12] = Urinary excretion for the compound was evaluated as percent dose excreted at 100 mg/kg oral dosage in human; format: ADME, organism-based; parameters: dose 100 mg/kg, route oral; settings: urine; how it was run: as §2
in vivo [13] = settings: plasma, po, 50 mg/kg
[14] = Half life period was determined for the compound at 20 mg/kg concentration, oral route in monkey (Macaca fascicularis); format: ADME, organism-based; parameters: dose 20 mg/kg, route oral; settings: cynomolgus monkey, in vivo; how it was run: as §4
[15] = Urinary clearance was determined in rat at 10 mg/kg intraperitoneal dosage; format: ADME, organism-based; parameters: dose 10 mg/kg, route intraperitoneal; settings: urine, ip, read-out: CL_renal (converted); how it was run: as §5
[16] = Time taken for peak plasma concentration at a dose of 20 mg/kg, oral route in dog(beagle) suspended in carboxymethyl cellulose (CMC); format: ADME, organism-based, Canis lupus familiaris; parameters: dose 20 mg/kg, route oral; how it was run: as §4
[17] = Time taken for peak plasma concentration at a dose of 100 mg/kg, os route in rat suspended in carboxymethyl cellulose (CMC); format: ADME, organism-based; parameters: dose 100 mg/kg; settings: po; how it was run: as §1
Enterobacter cloacae = assay: In vitro antibacterial activity against clinical isolates of Enterobacter cloacae 041 (gram negative) by agar dilution assay.; format: functional
How it was run: (§6)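 Agar dilution on Isosensitest agar; compound incorporated by twofold serial dilution. Overnight broth cultures delivered by multipoint inoculator at 10⁵ CFU per point. Plates read after 18 h at 37 °C. MIC taken as the lowest concentration giving complete growth inhibition.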

[18] = Time taken for peak plasma concentration at a dose of 100 mg/kg, oral route in human; format: ADME, organism-based; parameters: dose 100 mg/kg, route oral; how it was run: as §2
Klebsiella pneumoniae = assay: In vitro antibacterial activity against clinical isolates of Klebsiella pneumoniae-4 (gram negative) by agar dilution assay.; format: functional; how it was run: as §6
[19] = Urinary excretion for the compound was evaluated as percent dose excreted at 50 mg/kg os dosage; format: ADME, organism-based; parameters: dose 50 mg/kg; settings: urine, po; how it was run: as §1
[20] = Peak plasma concentration at a dose of 50 mg/kg, os route in rat suspended in carboxymethyl cellulose (CMC); format: ADME, organism-based; parameters: dose 50 mg/kg; settings: po, read-out: Activity
How it was run: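 Fasted male Wistar rats (180–230 g), drug suspended in carboxymethyl cellulose, given orally or ip. Plasma (heparinized) and urine from metabolic cages were sampled at various times. The unchanged drug was measured by HPLC after CHCl3 extraction at pH 6.2 with an internal standard, on a C-18 column with an AcOH/MeOH gradient and UV detection at 245 nm. Interassay and intraassay variability was about 10%.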

[21] = Tissue levels determined 1 hr after peroral dose of 50 mg/kg in liver; settings: po
[22] = Peak plasma concentration at a dose of 25 mg/kg, os route in rat suspended in carboxymethyl cellulose (CMC); format: ADME, organism-based; parameters: dose 25 mg/kg; settings: po, read-out: Activity; how it was run: as §1
[23] = Half life period was determined for the compound at 50 mg/kg concentration, os route; settings: in vivo, po
[24] = Half life period was determined for the compound at 20 mg/kg concentration, oral route in dog(beagle); format: ADME, organism-based, Canis lupus familiaris; parameters: dose 20 mg/kg, route oral; settings: in vivo; how it was run: as §4
[25] = Time taken for peak plasma concentration at a dose of 25 mg/kg, os route in rat suspended in carboxymethyl cellulose (CMC); format: ADME, organism-based; parameters: dose 25 mg/kg; settings: po; how it was run: as §1
[26] = Urinary excretion for the compound was evaluated as percent dose excreted at 200 mg/kg oral dosage in human; format: ADME, organism-based; parameters: dose 200 mg/kg, route oral; settings: urine; how it was run: as §2
Morganella morganii = assay: In vitro antibacterial activity against clinical isolates of Proteus morganii 27 (gram negative) by agar dilution assay.; format: functional; how it was run: as §6
[27] = Peak plasma concentration at a dose of 200 mg/kg, oral route in human; format: ADME, organism-based; parameters: dose 200 mg/kg, route oral; settings: read-out: Activity; how it was run: as §2
[28] = Ratio of tissue (kidney) levels to plasma levels after 15 hr of treatment; format: ADME; how it was run: as §3
[29] = Half life period was determined for the compound at 200 mg/kg concentration, oral route in human; format: ADME, organism-based; parameters: dose 200 mg/kg, route oral; settings: in vivo; how it was run: as §2
[30] = Urinary excretion for the compound was evaluated as percent dose excreted at 10 mg/kg intraperitoneal dosage; format: ADME, organism-based; parameters: dose 10 mg/kg, route intraperitoneal; settings: urine, ip; how it was run: as §5
[31] = Ratio of tissue (liver) levels to plasma levels after 15 hr of treatment; format: ADME; how it was run: as §3
in vivo [32] = settings: po, 25 mg/kg
[33] = Urinary excretion for the compound was evaluated as percent dose excreted at 400 mg/kg oral dosage in human; format: ADME, organism-based; parameters: dose 400 mg/kg, route oral; settings: urine; how it was run: as §2
[34] = Time taken for peak plasma concentration at a dose of 400 mg/kg, oral route in human; format: ADME, organism-based; parameters: dose 400 mg/kg, route oral; how it was run: as §2
[35] = Peak plasma concentration at a dose of 100 mg/kg, os route in rat suspended in carboxymethyl cellulose (CMC); format: ADME, organism-based; parameters: dose 100 mg/kg; settings: po, read-out: Activity; how it was run: as §1
[36] = Total clearance was determined in rat at 10 mg/kg intraperitoneal dosage; format: ADME, organism-based; parameters: dose 10 mg/kg, route intraperitoneal; settings: in vivo, ip, read-out: Clearance (converted); how it was run: as §5
[37] = Tissue levels determined 1 hr after peroral dose of 50 mg/kg in kidney; settings: po

SMILES: CN1CCN(c2c(F)cc3c(=O)c(C(=O)O)cn4c3c2SCC4)CC1 [RUFLOXACIN]
- LD50 [1]: 224 mg/kg
- half-life (in vivo [2]): 9.9 h
- dose excreted [3]: 24.5%
- Cmax [4]: 2730 ng/mL
- CL_renal (Homo sapiens): 0.0933 mL/min/kg
- half-life [5]: 30 h
- Kp at 1 h [6]: 3
- Tmax [7]: 2 h
- concentration at 15 h (in vivo [8]): 11000 ng/mL
- CL renal [9]: 0.79 mL/min/kg
- dose excreted [10]: 22.2%
- concentration at 15 h (in vivo [11]): 8000 ng/mL
- dose excreted [12]: 45%
- concentration at 15 h (in vivo [13]): 3000 ng/mL
- half-life [14]: 50 h
- CL renal [15]: 0.75 mL/min/kg
- Tmax [16]: 4 h
- Tmax [17]: 1 h
- MIC (Enterobacter cloacae): < 0.39 µg/mL
- Tmax [18]: 4 h
- MIC (Klebsiella pneumoniae): < 0.39 µg/mL
- dose excreted [19]: 16.7%
- Cmax [20]: 8000 ng/mL
- concentration at 1 h [21]: 80000 ng/mL
- Cmax [22]: 6000 ng/mL
- half-life [23]: 8.7 h
- half-life [24]: 12 h
- Tmax [25]: 1 h
- dose excreted [26]: 55%
- MIC (Morganella morganii): 1.56 µg/mL (≈ 4.29 µM)
- Cmax [27]: 1920 ng/mL
- Kp at 15 h [28]: 2.7
- half-life [29]: 35 h
- dose excreted [30]: 26%
- Kp at 15 h [31]: 3.7
- half-life (in vivo [32]): 8.7 h
- dose excreted [33]: 33%
- Tmax [34]: 2 h
- Cmax [35]: 21000 ng/mL
- CL/F [36]: 4.22 mL/min/kg
- concentration at 1 h [37]: 61000 ng/mL
